This note sets out measurements from ChEMBL document CHEMBL5104102, “Discovery of FtsZ inhibitors by virtual screening as antibacterial agents and study of the inhibition mechanism” (RSC Med Chem, 2022).

≈ marks a conversion by molar mass, not a printed value. Calls of active or inactive are those of the source.

Assay [1] deals with Staphylococcus aureus. The assay can be described thus: Bactericidal activity against methicillin-resistant Staphylococcus aureus BAA 41 assessed as inhibition of bacterial growth at 8 ug/ml incubated for 24 hrs by time-kill assay. The following applies: dose 8 µg/ml. It counts as functional. The method in brief:
(§1)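 Time-kill: 3 mL culture at 5 × 10^5 CFU mL−1 exposed to compound at several concentrations or to 1% DMSO control at 37 °C with shaking at 250 rpm, over 24 h. 100 μL samples taken at intervals, diluted as needed, and spread on agar. Colonies counted after 24 h at 37 °C.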

Assay [2] concerns Staphylococcus aureus. The assay can be described thus: Antibacterial activity against Staphylococcus aureus 29213 assessed as inhibition of bacterial growth incubated for 18 hrs by CLSI protocol based two fold serial dilution method. It counts as functional. The method, boiled down:
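S. aureus ATCC 29213 was grown in CAMHB and tested by CLSI-based broth microdilution. An overnight culture (37 °C, 250 rpm) was diluted tenfold, grown 2 h, and set to 5 × 10^6 CFU mL−1. Cells were added to two-fold serial compound dilutions (1% DMSO) and incubated 18 h at 37 °C. Read-out was A600, in duplicate. MIC was the lowest concentration with A600 < 0.1.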

For assay [3], the system named is Bacillus subtilis. The assay can be described thus: Antibacterial activity against Bacillus subtilis 168 assessed as cell length at 0.5 ug/ml incubated for 4 hrs by phase-contrast microscopy. It counts as functional. As to conditions: dose 0.5 µg/ml. The method, boiled down:
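B. subtilis 168 overnight culture was diluted tenfold into fresh medium and grown 2 h. It was then adjusted to A600 = 0.01, given compound, and incubated 4 h at 37 °C; 1% (v/v) DMSO was the control. Cells were harvested, resuspended in LB, mounted on 1.2% agarose pads and imaged by phase contrast. Lengths of 100 cells per condition were measured to give length distributions and averages.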

Assay [4] concerns Bacillus subtilis. The assay can be described thus: Antibacterial activity against Bacillus subtilis 168 assessed as inhibition of bacterial growth incubated for 18 hrs by CLSI protocol based two-fold serial dilution assay. In kind it is functional. The method in brief: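 B. subtilis 168 or E. coli ATCC 25922 was grown in MHB and tested by CLSI-based broth microdilution. An overnight culture (37 °C, 250 rpm) was diluted tenfold, grown 2 h, and set to 5 × 10^6 CFU mL−1 by A600. Cells were added to two-fold serial compound dilutions (1% DMSO) and incubated 18 h at 37 °C. Read-out was A600, in duplicate. MIC was the lowest concentration giving A600 < 0.1.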

In assay [5] the test system is Staphylococcus aureus. The assay can be described thus: Bactericidal activity against methicillin-resistant Staphylococcus aureus BAA 41 assessed as inhibition of bacterial growth at 2 ug/ml incubated for 24 hrs by time-kill assay. In kind it is functional, organism-based. As to conditions: dose 2.0 µg/ml. The method in brief: as §1
Assay [6] concerns Staphylococcus aureus. The assay can be described thus: Bactericidal activity against methicillin-resistant Staphylococcus aureus BAA 41 assessed as inhibition of bacterial growth at 4 ug/ml incubated for 24 hrs by time-kill assay. The following applies: dose 4 µg/ml. In kind it is functional. The method in brief:
as §1

A further assay deals with Escherichia coli. The assay can be described thus: Synergistic antibacterial activity against Escherichia coli 25922 assessed as inhibition of bacterial growth incubated for 18 hrs in presence of PMBN by checkerboard assay. In kind it is functional. The method in brief:
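E. coli ATCC 25922 was tested in MHB by the broth microdilution format with two-fold serial compound dilutions. Polymyxin B nonapeptide was added to each well at 20 μg mL−1 final before adding bacteria at 5 × 10^5 CFU mL−1. Growth was read by A600.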

Assay [7] has as its system Staphylococcus aureus. The assay can be described thus: Synergistic antibacterial activity against methicillin-resistant Staphylococcus aureus BAA 41 assessed as FICI incubated for 18 hrs in presence of methicillin by checkerboard assay. In kind it is functional. The method in brief: (§2)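 Checkerboard: test compound serially diluted two-fold across the plate and methicillin serially diluted down it. Bacteria added at 5 × 10^5 CFU mL−1. Incubated at 37 °C for 16–24 h, then growth read at A600. Untreated-cell columns included. FICI calculated from the combination MICs.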

Assay [8] deals with T1, Cell division protein FtsZ (Bacillus subtilis (strain 168)) (UniProt P17865).
T1 sequence (whole entry): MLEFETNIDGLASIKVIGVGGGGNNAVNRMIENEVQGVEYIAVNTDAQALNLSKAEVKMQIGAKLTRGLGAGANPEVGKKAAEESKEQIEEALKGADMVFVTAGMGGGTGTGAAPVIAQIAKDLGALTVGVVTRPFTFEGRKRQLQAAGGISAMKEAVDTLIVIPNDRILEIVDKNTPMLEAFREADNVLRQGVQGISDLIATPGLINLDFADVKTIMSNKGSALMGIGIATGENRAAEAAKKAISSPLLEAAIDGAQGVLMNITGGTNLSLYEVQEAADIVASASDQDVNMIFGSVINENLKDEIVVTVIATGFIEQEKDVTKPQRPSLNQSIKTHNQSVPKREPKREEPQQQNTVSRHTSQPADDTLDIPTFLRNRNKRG
The assay can be described thus: Inhibition of GFP-tagged FtsZ in Bacillus subtilis 168 assessed as inhibition of z-ring formation at 0.125 ug/ml incubated for 4 hrs by FM 5-96 dye based super-resolution microscopy. As to conditions: dose 0.125 µg/ml. The method, boiled down:
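B. subtilis 168 carried an IPTG-inducible FtsZ-GFP plasmid and was grown overnight at 37 °C in LB with 30 μg mL−1 chloramphenicol. It was back-diluted to A600 = 0.01, induced with 40 μM IPTG, and treated with compound for 4 h at 37 °C with shaking. Cells were pelleted, resuspended in PBS and mounted on agarose pads. Membranes were stained with FM 5-96, and FtsZ-GFP localization was imaged by super-resolution microscopy (N-SIM).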

Assay [9] concerns the target T2, Cell division protein FtsZ (Staphylococcus aureus) (UniProt P0A031).
T2 sequence (whole entry): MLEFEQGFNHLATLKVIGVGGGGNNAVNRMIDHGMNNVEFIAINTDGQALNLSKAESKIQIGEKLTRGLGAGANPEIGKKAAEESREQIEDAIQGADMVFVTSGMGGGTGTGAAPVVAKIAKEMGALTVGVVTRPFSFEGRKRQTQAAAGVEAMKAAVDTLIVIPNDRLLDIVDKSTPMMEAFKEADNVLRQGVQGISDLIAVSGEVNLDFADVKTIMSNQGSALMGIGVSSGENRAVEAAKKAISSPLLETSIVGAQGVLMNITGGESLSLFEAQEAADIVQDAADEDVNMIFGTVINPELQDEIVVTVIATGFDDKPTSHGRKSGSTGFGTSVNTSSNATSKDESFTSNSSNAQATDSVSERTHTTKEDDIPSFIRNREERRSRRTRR
The assay can be described thus: Inhibition of Staphylococcus aureus FtsZ polymerization assessed as increase in GTPase activity at 5 to 20 ug/ml incubated for 40 mins in presence of GTP by malachite green phosphate assay. As to conditions: dose 5-20 µg/ml, DDE = dose-dependent effect. The method, boiled down:
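Purified S. aureus FtsZ (3 μM) was preincubated with serially diluted compound in 50 mM MOPS pH 6.5 for 30 min at room temperature; 1% DMSO served as control. MgCl2 (5 mM) and KCl (200 mM) were added, and the reaction was started with 250 μM GTP for 10 min at 37 °C. Malachite green reagent was then developed 30 min at 37 °C, and released phosphate was read at A600.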

Assay [10] relates to Staphylococcus aureus. The assay can be described thus: Synergistic antibacterial activity against methicillin-resistant Staphylococcus aureus BAA 41 assessed as inhibition of bacterial growth incubated for 18 hrs in presence of methicillin by checkerboard assay. In kind it is functional. The method, boiled down:
as §2

Broadly, the MIC is the smallest concentration in the dilution series that meets the test's criterion for growth inhibition. For `NC(=O)c1c(F)ccc(OCc2nc3cc(Cl)cnc3s2)c1F`, the Activity with Staphylococcus aureus [1] came out at 0 log10CFU/ml; in the assay with Bacillus subtilis [3], 135.8 um; in the assay on Staphylococcus aureus [6], 0 log10CFU/ml. Besides, the MIC in the assay with Staphylococcus aureus [2] was 0.5 µg/mL (≈ 1.41 µM); in the assay on Bacillus subtilis [4], 0.5 µg/mL (≈ 1.41 µM); in the assay with Escherichia coli, 32 µg/mL; in the assay on Staphylococcus aureus [10], 0.5 µg/mL. The result with Staphylococcus aureus [5] was Active. In addition, the “fractional inhibitory concentration index (FICI)” value in the assay with Staphylococcus aureus [7] was found to be 0.52. Besides, the inhibition entry in [8] is “Active”. In assay [9], the inhibition entry was “Dde”.
